Laboratory results from ChEMBL document CHEMBL4270630.

Experiments:
Influenza A virus [1] = assay: Antiviral activity against Influenza A virus A/PR/8/34(H1N1) infected in MDCK cells assessed as reduction in virus-induced cytopathic effect after 3 days by microscopic method; format: functional, organism-based, A/Puerto Rico/8/1934(H1N1); conditions: Influenza A virus, A/Puerto Rico/8/1934(H1N1), MDCK, 72 h
Method in brief: (§1)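 Semi-confluent MDCK cells were infected at an MOI of 0.0004 PFU/cell in Ultra-MDCK infection medium with 2 μg/mL TPCK-trypsin, together with compounds. After 3 days at 35 °C, CPE was scored by microscopy and confirmed by MTS formazan viability. EC50 is the concentration giving 50% inhibition of virus-induced CPE. Values are means of two to five independent tests.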

Influenza A virus [2] = assay: Antiviral activity against Influenza A virus A/PR/8/34(H1N1) infected in MDCK cells after 3 days by MTS assay; format: functional, organism-based, A/Puerto Rico/8/1934(H1N1); conditions: Influenza A virus, A/Puerto Rico/8/1934(H1N1), MDCK, 72 h; method in brief: as §1
Influenza A virus [3] = assay: Antiviral activity against Influenza A virus A/Virginia/ATCC3/2009(H1N1pdm) infected in MDCK cells assessed as reduction in virus-induced cytopathic effect after 3 days by microscopic method; format: functional, organism-based, Influenza A virus (A/Virginia/03/2009(H1N1)); conditions: 72 h; method in brief: as §1
Influenza A virus [4] = assay: Antiviral activity against Influenza A virus A/Virginia/ATCC3/2009(H1N1pdm) infected in MDCK cells after 3 days by MTS assay; format: functional, organism-based, Influenza A virus (A/Virginia/03/2009(H1N1)); conditions: 72 h; method in brief: as §1
H3N2 subtype [5] = assay: Antiviral activity against Influenza A virus A/HK/7/87(H3N2) infected in MDCK cells assessed as reduction in virus-induced cytopathic effect after 3 days by microscopic method; format: functional, organism-based; conditions: A/Hong Kong/7/1987(H3N2), 72 h; method in brief: as §1
H3N2 subtype [6] = assay: Antiviral activity against Influenza A virus A/HK/7/87(H3N2) infected in MDCK cells after 3 days by MTS assay; format: functional, organism-based; conditions: A/Hong Kong/7/1987(H3N2), 72 h; method in brief: as §1
Influenza B virus [7] = assay: Antiviral activity against Influenza B virus B/HK/05/72 infected in MDCK cells assessed as reduction in virus-induced cytopathic effect after 3 days by microscopic method; format: functional, organism-based; conditions: B/Hong Kong/05/1972, MDCK, 72 h; method in brief: as §1
Influenza B virus [8] = assay: Antiviral activity against Influenza B virus B/HK/05/72 infected in MDCK cells after 3 days by MTS assay; format: functional, organism-based; conditions: B/Hong Kong/05/1972, MDCK, 72 h; method in brief: as §1
[9] = (§2) Cytotoxicity against MDCK cells assessed as reduction in cell viability after 3 days by MTS assay; format: cell-based, Canis lupus familiaris; conditions: dog, MDCK cells
[10] = Cytotoxicity against MDCK cells assessed as alteration in cell morphology after 3 days by microscopic method; format: cell-based, Canis lupus familiaris; conditions: dog
Method in brief: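 Mock-infected MDCK cells were treated with compounds in parallel with the antiviral assay, 3 days at 35 °C. MCC is the concentration causing minimal change in cell morphology by microscopy. CC50 is the 50% cytotoxic concentration by MTS formazan viability assay.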

Influenza B virus [11] = assay: Antiviral activity against Influenza B virus B/Ned/537/05 infected in MDCK cells assessed as reduction in virus-induced cytopathic effect after 3 days by microscopic method; format: functional, organism-based; conditions: B/Ned/537/05, MDCK, 72 h
Method in brief: (§3)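 Semi-confluent MDCK cells were infected at an MOI of 0.0004 PFU/cell in Ultra-MDCK infection medium with 2 μg/mL TPCK-trypsin, together with compounds. After 3 days at 35 °C, CPE was scored by microscopy and confirmed by MTS formazan viability. Values are means of two to five independent tests.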

Influenza B virus [12] = assay: Antiviral activity against Influenza B virus B/Ned/537/05 infected in MDCK cells after 3 days by MTS assay; format: functional, organism-based; conditions: B/Ned/537/05, MDCK, 72 h; method in brief: as §3
MDCK = assay: as §2; format: cell-based, Canis lupus familiaris; conditions: dog, mdck, 72 h
Human coronavirus 229E [13] = assay: Antiviral activity against Human coronavirus 229E infected in HEL299 cells assessed as reduction in virus induced cytopathic effect after 5 days by microscopic method; format: functional, organism-based; conditions: HEL 299, 120 h
Method in brief: (§4)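 Confluent HEL 299 cells in medium with 2% FCS were exposed to HCoV-229E (100 CCID50/well) together with compounds and held for 5 days at 35 °C. EC50 (CPE reduction) and MCC (minimal morphology change) were determined by microscopy. SI is MCC/EC50.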

[14] = Cytotoxicity against HEL299 cells assessed as changes in cell morphology after 5 days by microscopic method; format: cell-based, HEL 299; conditions: human; method in brief: as §4
Human coronavirus 229E [15] = assay: Antiviral activity against Human coronavirus 229E infected in human A549 cells assessed as reduction in virus RNA level after 3 days by qRT-PCR method; format: functional; conditions: A549, 72 h
Method in brief: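 Confluent A549 cells were infected with HCoV-229E in 2% FCS medium with compounds present. The inoculum was removed at 1 h and compounds were kept on at 35 °C. Supernatants were harvested at day 3, lysed at 75 °C for 10 min, and viral genome copies counted by one-step qRT-PCR.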

[16] = Cytotoxicity against human A549 cells assessed as changes in cell morphology after 3 days by microscopic method; format: cell-based
Method in brief: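 Mock-infected A549 cells were incubated with compounds for 3 days. MCC is the concentration causing minimal change in cell morphology by microscopy.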

Structure (SMILES) | EC50 (Influenza A virus [1]) [µM] | EC50 (Influenza A virus [2]) [µM] | EC50 (Influenza A virus [3]) [µM] | EC50 (Influenza A virus [4]) [µM] | EC50 (H3N2 subtype [5]) [µM] | EC50 (H3N2 subtype [6]) [µM] | EC50 (Influenza B virus [7]) [µM] | EC50 (Influenza B virus [8]) [µM] | CC50 at 72 h [9] [µM] | MCC at 72 h [10] [µM] | EC50 (Influenza B virus [11]) [µM] | EC50 (Influenza B virus [12]) [µM] | CC50 (MDCK) [µM] | EC50 (Human coronavirus 229E [13]) [µM] | MCC at 120 h [14] [µM] | EC90 (Human coronavirus 229E [15]) [µM] | EC99 (Human coronavirus 229E [15]) [µM] | MCC at 72 h [16] [µM]
CC(=O)N[C@H]1[C@H](O[C@@H]2c3ccc(c(Cl)c3)Oc3cc4cc(c3O)Oc3ccc(cc3Cl)C[C@H]3NC(=O)[C@H](n5cc(COc6ccccc6)nn5)c5ccc(O)c(c5)Oc5cc(O)cc(c5)[C@H](NC3=O)C(=O)N[C@H]4C(O)N[C@H]3C(=O)N[C@H]2C(=O)N[C@@H](C(=O)O)c2cc(O)cc(O)c2-c2cc3ccc2O)O[C@H](CO)[C@@H](O)[C@@H]1O (stereo not given in full) | > 100 | > 100 | > 100 | > 100 | 11 | 11 | > 100 | > 100 | 41 | ≥ 20 | – | – | – | – | – | – | – | –
CCCCCCCCCCCCCCCCOCc1cn([C@H]2C(=O)N[C@@H]3Cc4ccc(c(Cl)c4)Oc4cc5cc(c4O)Oc4ccc(cc4Cl)[C@@H](O[C@@H]4O[C@H](CO)[C@@H](O)[C@H](O)[C@H]4NC(C)=O)[C@H]4NC(=O)[C@H](NC(O)[C@@H]5NC(=O)[C@@H](NC3=O)c3cc(O)cc(c3)Oc3cc2ccc3O)c2ccc(O)c(c2)-c2c(O)cc(O)cc2[C@H](C(=O)O)NC4=O)nn1 (stereo not given in full) | 1.6 | 1.8 | 1.8 | 1.8 | ≤ 8.9 | ≤ 1.6 | 1.8 | 1.3 | 7.6 | ≥ 4 | – | – | – | – | – | – | – | –
CC(=O)N[C@H]1[C@H](O[C@@H]2c3ccc(c(Cl)c3)Oc3cc4cc(c3O)Oc3ccc(cc3Cl)C[C@H]3NC(=O)[C@H](n5cc(COC[C@H]6O[C@@H]7OC(C)(C)O[C@@H]7[C@H]7OC(C)(C)O[C@H]76)nn5)c5ccc(O)c(c5)Oc5cc(O)cc(c5)[C@H](NC3=O)C(=O)N[C@H]4C(O)N[C@H]3C(=O)N[C@H]2C(=O)N[C@@H](C(=O)O)c2cc(O)cc(O)c2-c2cc3ccc2O)O[C@H](CO)[C@@H](O)[C@@H]1O (stereo not given in full) | 52 | 47 | 45 | 43 | 39 | 24 | 39 | 29 | > 100 | ≥ 100 | – | – | – | – | – | – | – | –
CCCCCCOCc1cn([C@H]2C(=O)N[C@@H]3Cc4ccc(c(Cl)c4)Oc4cc5cc(c4O)Oc4ccc(cc4Cl)[C@@H](O[C@@H]4O[C@H](CO)[C@@H](O)[C@H](O)[C@H]4NC(C)=O)[C@H]4NC(=O)[C@H](NC(O)[C@@H]5NC(=O)[C@@H](NC3=O)c3cc(O)cc(c3)Oc3cc2ccc3O)c2ccc(O)c(c2)-c2c(O)cc(O)cc2[C@H](C(=O)O)NC4=O)nn1 (stereo not given in full) | > 100 | > 100 | > 100 | > 100 | 15 | 13 | 17 | 11 | 53 | ≥ 20 | – | – | – | – | – | – | – | –
CCCCCCCCCCCCOCc1cn([C@H]2C(=O)N[C@@H]3Cc4ccc(c(Cl)c4)Oc4cc5cc(c4O)Oc4ccc(cc4Cl)[C@@H](O[C@@H]4O[C@H](CO)[C@@H](O)[C@H](O)[C@H]4NC(C)=O)[C@H]4NC(=O)[C@H](NC(O)[C@@H]5NC(=O)[C@@H](NC3=O)c3cc(O)cc(c3)Oc3cc2ccc3O)c2ccc(O)c(c2)-c2c(O)cc(O)cc2[C@H](C(=O)O)NC4=O)nn1 (stereo not given in full) | > 100 | > 100 | > 100 | > 100 | > 100 | > 100 | > 100 | > 100 | 2.3 | 9.3 | – | – | – | – | – | – | – | –
CCCCCCSC1=C(SCCCCCC)C(=O)N([C@H]2C(=O)N[C@@H]3Cc4ccc(c(Cl)c4)Oc4cc5cc(c4O)Oc4ccc(cc4Cl)[C@@H](O[C@@H]4O[C@H](CO)[C@@H](O)[C@H](O)[C@H]4NC(C)=O)[C@H]4NC(=O)[C@H](NC(O)[C@@H]5NC(=O)[C@@H](NC3=O)c3cc(O)cc(c3)Oc3cc2ccc3O)c2ccc(O)c(c2)-c2c(O)cc(O)cc2[C@H](C(=O)O)NC4=O)C1=O (stereo not given in full) | > 100 | > 100 | > 100 | > 100 | > 100 | > 100 | – | – | – | 4 | > 100 | > 100 | 9.8 | 5.4 | ≥ 20 | 5.8 | 9.4 | 50
CCCCCCCCOCc1cn(CCOCCOCCOCCOCc2cn([C@H]3C(=O)N[C@@H]4Cc5ccc(c(Cl)c5)Oc5cc6cc(c5O)Oc5ccc(cc5Cl)[C@@H](O[C@@H]5O[C@H](CO)[C@@H](O)[C@H](O)[C@H]5NC(C)=O)[C@H]5NC(=O)[C@H](NC(O)[C@@H]6NC(=O)[C@@H](NC4=O)c4cc(O)cc(c4)Oc4cc3ccc4O)c3ccc(O)c(c3)-c3c(O)cc(O)cc3[C@H](C(=O)O)NC5=O)nn2)nn1 (stereo not given in full) | > 100 | > 100 | > 100 | > 100 | > 100 | > 100 | – | – | – | 20 | > 100 | > 100 | 19 | 8.9 | 100 | 23 | 30 | > 50
CCCCSC1=C(SCCCC)C(=O)N(Cc2cn(C3C(=O)N[C@@H]4Cc5ccc(c(Cl)c5)Oc5cc6cc(c5O)Oc5ccc(cc5Cl)[C@@H](O[C@@H]5O[C@H](CO)[C@@H](O)[C@H](O)[C@H]5NC(C)=O)[C@H]5NC(=O)[C@H](NC(O)[C@@H]6NC(=O)[C@@H](NC4=O)c4cc(O)cc(c4)Oc4cc3ccc4O)c3ccc(O)c(c3)-c3c(O)cc(O)cc3[C@H](C(=O)O)NC5=O)nn2)C1=O (stereo not given in full) | 2.1 | 3.2 | 9.8 | 7.4 | > 100 | 4.9 | – | – | – | 20 | 2.5 | 3.5 | 28 | 5.4 | ≥ 20 | 5.9 | 11 | > 50
CCCCSC1=C(SCCCC)C(=O)N([C@H]2C(=O)N[C@@H]3Cc4ccc(c(Cl)c4)Oc4cc5cc(c4O)Oc4ccc(cc4Cl)[C@@H](O[C@@H]4O[C@H](CO)[C@@H](O)[C@H](O)[C@H]4NC(C)=O)[C@H]4NC(=O)[C@H](NC(O)[C@@H]5NC(=O)[C@@H](NC3=O)c3cc(O)cc(c3)Oc3cc2ccc3O)c2ccc(O)c(c2)-c2c(O)cc(O)cc2[C@H](C(=O)O)NC4=O)C1=O (stereo not given in full) | > 100 | > 100 | 2.9 | 2.6 | > 100 | > 100 | – | – | – | 4 | > 100 | > 100 | 8.6 | 5.4 | ≥ 20 | 4.1 | 10 | 50
CCCCCCCCS(=O)(=O)N[C@H]1C(=O)N[C@@H]2Cc3ccc(c(Cl)c3)Oc3cc4cc(c3O)Oc3ccc(cc3Cl)[C@@H](O[C@@H]3O[C@H](CO)[C@@H](O)[C@H](O)[C@H]3NC(C)=O)[C@H]3NC(=O)[C@H](NC(O)[C@@H]4NC(=O)[C@@H](NC2=O)c2cc(O)cc(c2)Oc2cc1ccc2O)c1ccc(O)c(c1)-c1c(O)cc(O)cc1[C@H](C(=O)O)NC3=O (stereo not given in full) | 1.9 | 2.5 | > 100 | > 100 | 2 | 2.4 | – | – | – | 20 | 4 | > 100 | 14 | 5.4 | ≥ 20 | 5.7 | 9.4 | > 50
